Assay results published in paper PMC8612216 (Proceedings of the National Academy of Sciences of the …, 2021).

What was measured:
NFP = biological target: T1, NFP (Medicago truncatula, UniProt Q0GXS4); assay: MST steady-state binding to fluorescently labeled NFP; settings: ligand 0.6 to 20,000 nM, NFP 12.5 to 50 nM
T1 sequence (Q0GXS4 28-246): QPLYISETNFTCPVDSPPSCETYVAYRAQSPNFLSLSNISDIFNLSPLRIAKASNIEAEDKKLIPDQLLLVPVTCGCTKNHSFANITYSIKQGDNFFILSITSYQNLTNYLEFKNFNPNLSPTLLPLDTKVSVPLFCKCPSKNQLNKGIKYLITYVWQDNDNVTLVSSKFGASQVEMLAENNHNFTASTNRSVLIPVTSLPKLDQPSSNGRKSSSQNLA
Procedure, shortened: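 Microscale thermophoresis using NHS blue dye-labelled NFP ectodomain (insect cell-expressed) held at a constant 12.5–50 nM. Ligands were S. meliloti succinoglycan (EPS-I) and maltodextrin, each titrated from 0.6 to 20,000 nM. Steady-state binding signal was recorded.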

CERK1 = biological target: T2, CERK1 (Arabidopsis thaliana, UniProt A8R7E6); assay: BLI kinetics of CERK1 ectodomain binding to chitin fragment
T2 sequence (A8R7E6 24-232 limits assumed): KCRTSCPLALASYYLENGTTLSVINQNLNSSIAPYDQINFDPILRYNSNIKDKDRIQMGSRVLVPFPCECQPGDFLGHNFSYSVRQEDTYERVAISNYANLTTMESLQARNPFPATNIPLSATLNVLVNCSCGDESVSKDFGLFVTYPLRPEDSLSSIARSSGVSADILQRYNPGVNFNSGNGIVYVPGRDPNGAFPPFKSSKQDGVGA

NFR5 ectodomain = biological target: T3, NFR5 ectodomain (Lotus japonicus, UniProt Q70KR1); assay: BLI binding of NFR5 ectodomain; settings: analyte 100 to 1.56 µM
T3 sequence (Q70KR1 29-242): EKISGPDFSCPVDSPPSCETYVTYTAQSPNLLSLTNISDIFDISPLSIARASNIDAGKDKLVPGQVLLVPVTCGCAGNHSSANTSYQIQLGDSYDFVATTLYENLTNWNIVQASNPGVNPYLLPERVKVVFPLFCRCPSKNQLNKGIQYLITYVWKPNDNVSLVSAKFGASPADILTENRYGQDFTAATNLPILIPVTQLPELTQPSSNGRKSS

[1] = biological target: T4, engineered LYS11 (ENG-LYS11) (Lotus japonicus, UniProt D3KTZ8); assay: BLI binding of engineered LYS11 ectodomain; settings: ENG-LYS11, analyte 100 to 1.56 µM
T4 sequence (D3KTZ8 28-247): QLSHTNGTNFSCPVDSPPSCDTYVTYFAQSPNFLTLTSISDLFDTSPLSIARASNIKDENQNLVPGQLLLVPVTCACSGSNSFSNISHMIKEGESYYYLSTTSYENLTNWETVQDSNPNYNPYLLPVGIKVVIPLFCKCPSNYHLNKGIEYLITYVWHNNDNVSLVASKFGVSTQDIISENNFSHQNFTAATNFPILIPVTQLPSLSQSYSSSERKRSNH

binding to NFP (NFP) | binding kinetics (CERK1) | Kd (NFR5 ectodomain) | Kd [1] | Compound
unable to bind | – | – | – | S. meliloti succinoglycan [EPS-I]
unable to bind | – | – | – | maltodextrin
– | fast association and dissociation rates | does not bind | completely lost the ability to bind | N[C@H]1[C@H](O[C@H]2[C@H](O)[C@@H](N)[C@H](O[C@H]3[C@H](O)[C@@H](N)[C@H](O[C@H]4[C@H](O)[C@@H](N)[C@H](O[C@H]5[C@H](O)[C@@H](N)C(O)O[C@@H]5CO)O[C@@H]4CO)O[C@@H]3CO)O[C@@H]2CO)O[C@H](CO)[C@@H](O)[C@@H]1O (some centres unmarked) [CO5, chitopentaose]
